Data as given in paper PMC6815263 (European journal of medicinal chemistry, 2019).

target: human TRPV1 (Homo sapiens, UniProt Q8NER1); assay: 45Ca2+ uptake assay, antagonism of capsaicin; type: cell-based; settings: not given
Sequence (Q8NER1 whole entry): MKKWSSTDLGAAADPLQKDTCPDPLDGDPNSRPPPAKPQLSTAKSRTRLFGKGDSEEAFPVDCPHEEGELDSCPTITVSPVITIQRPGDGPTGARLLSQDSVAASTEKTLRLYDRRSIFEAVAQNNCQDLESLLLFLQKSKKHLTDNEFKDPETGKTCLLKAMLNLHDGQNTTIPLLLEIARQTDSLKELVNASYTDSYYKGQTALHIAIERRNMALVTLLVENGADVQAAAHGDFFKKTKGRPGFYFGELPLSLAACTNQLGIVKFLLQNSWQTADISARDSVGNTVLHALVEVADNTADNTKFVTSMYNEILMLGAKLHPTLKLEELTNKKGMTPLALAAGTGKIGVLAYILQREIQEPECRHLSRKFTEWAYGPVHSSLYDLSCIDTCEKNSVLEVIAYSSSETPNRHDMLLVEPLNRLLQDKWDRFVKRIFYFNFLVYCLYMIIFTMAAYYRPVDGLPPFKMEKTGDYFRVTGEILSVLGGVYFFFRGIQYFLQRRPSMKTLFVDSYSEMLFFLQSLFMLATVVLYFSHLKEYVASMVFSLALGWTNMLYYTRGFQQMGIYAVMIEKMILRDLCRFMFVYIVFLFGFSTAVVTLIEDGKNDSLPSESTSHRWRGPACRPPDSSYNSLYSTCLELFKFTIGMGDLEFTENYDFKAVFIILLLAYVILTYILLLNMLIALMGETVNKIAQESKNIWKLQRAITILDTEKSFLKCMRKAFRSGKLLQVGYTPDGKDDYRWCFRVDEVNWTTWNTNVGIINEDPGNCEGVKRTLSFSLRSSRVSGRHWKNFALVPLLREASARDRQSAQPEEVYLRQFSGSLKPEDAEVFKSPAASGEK

Row | Compound | Ki [nM]
1 | CC(C(=O)NCc1ccc(C(F)(F)F)cc1N1CCC(Cc2ccccc2)(N(C)C)CC1)c1ccc(NS(C)(=O)=O)c(F)c1 (centres unmarked) [compound 11, N-(2-(4-Benzyl-4-(dimethylamino)piperidin-1-yl)-4-(trifluoromethyl)benzyl)-2-(3-fluoro-4-(methylsulfonamido)phenyl)propanamide] | 8.2
2 | CN(C)C1(Cc2ccccc2)CCN(c2cc(C(F)(F)F)ccc2CNC(=O)Nc2ccc3c(c2)OCC3)CC1 [compound 33, 1-(2-(4-Benzyl-4-(dimethylamino)piperidin-1-yl)-4-(trifluoromethyl)benzyl)-3-(2,3-dihydrobenzofuran-6-yl)urea] | 31.3
3 | CN(C)C1(Cc2ccccc2)CCN(c2cc(C(F)(F)F)ccc2CNC(=O)Nc2cccc3ccncc23)CC1 [compound 47, 1-(2-(4-Benzyl-4-(dimethylamino)piperidin-1-yl)-4-(trifluoromethyl)benzyl)-3-(isoquinolin-8-yl)urea] | 18.7
4 | CN(C)C1(Cc2ccccc2)CCN(c2cc(C(F)(F)F)ccc2CNC(=O)Nc2cccc3[nH]c(=O)ccc23)CC1 [compound 35, 1-(2-(4-Benzyl-4-(dimethylamino)piperidin-1-yl)-4-(trifluoromethyl)benzyl)-3-(2-oxo-1,2-dihydroquinolin-5-yl)urea] | 30.6
5 | CN(C)C1(Cc2ccccc2)CCN(c2cc(C(F)(F)F)ccc2CNC(=O)Nc2ccc3ccncc3c2)CC1 [compound 45, 1-(2-(4-Benzyl-4-(dimethylamino)piperidin-1-yl)-4-(trifluoromethyl)benzyl)-3-(isoquinolin-7-yl)urea] | 56.1
6 | CN(C)C1(Cc2ccccc2)CCN(c2cc(C(F)(F)F)ccc2CNC(=O)Nc2cccc3cnccc23)CC1 [compound 48, 1-(2-(4-Benzyl-4-(dimethylamino)piperidin-1-yl)-4-(trifluoromethyl)benzyl)-3-(isoquinolin-5-yl)urea] | 8.8
7 | CN(C)C1(Cc2ccccc2)CCN(c2cc(C(F)(F)F)ccc2CNC(=O)Nc2ccc3cnccc3c2)CC1 [compound 46, 1-(2-(4-Benzyl-4-(dimethylamino)piperidin-1-yl)-4-(trifluoromethyl)benzyl)-3-(isoquinolin-6-yl)urea] | 156
8 | CN(C)C1(Cc2ccccc2)CCN(c2cc(C(F)(F)F)ccc2CNC(=O)NCc2ccc(NS(C)(=O)=O)c(F)c2)CC1 [compound 17, N-(4-((3-(2-(4-Benzyl-4-(dimethylamino)piperidin-1-yl)-4-(trifluoromethyl)benzyl)-ureido)-methyl)-2-fluorophenyl)methanesulfonamide] | 85.9
9 | CN(C)C1(Cc2ccccc2)CCN(c2cc(C(F)(F)F)ccc2CNC(=O)Nc2ccc(CO)c(F)c2)CC1 [compound 23, 1-(2-(4-Benzyl-4-(dimethylamino)piperidin-1-yl)-4-(trifluoromethyl)benzyl)-3-(3-fluoro-4-(hydroxymethyl)phenyl)urea] | 81
10 | CC1CCN(c2nc(C(F)(F)F)ccc2CNC(=O)[C@@H](C)c2ccc(NS(C)(=O)=O)c(F)c2)CC1 [compound 1, reference compound] | 2.22
11 | CN(C)C1(Cc2ccccc2)CCN(c2cc(C(F)(F)F)ccc2CNC(=O)Nc2ccc3cccnc3c2)CC1 [compound 44, 1-(2-(4-Benzyl-4-(dimethylamino)piperidin-1-yl)-4-(trifluoromethyl)benzyl)-3-(quinolin-7-yl)urea] | 42
12 | CN(C)C1(Cc2ccccc2)CCN(c2cc(C(F)(F)F)ccc2CNC(=O)Nc2ccc(CNS(C)(=O)=O)c(F)c2)CC1 [compound 15, N-(4-(3-(2-(4-Benzyl-4-(dimethylamino)piperidin-1-yl)-4-(trifluoromethyl)benzyl)-ureido)-2-fluorobenzyl)methanesulfonamide] | 25

target: mu-opioid receptor (MOR) (Homo sapiens, UniProt P35372); assay: MOR binding competition assay with [3H]DAMGO; settings: MOR binding Ki relative to morphine
Sequence (P35372 whole entry, species assumed): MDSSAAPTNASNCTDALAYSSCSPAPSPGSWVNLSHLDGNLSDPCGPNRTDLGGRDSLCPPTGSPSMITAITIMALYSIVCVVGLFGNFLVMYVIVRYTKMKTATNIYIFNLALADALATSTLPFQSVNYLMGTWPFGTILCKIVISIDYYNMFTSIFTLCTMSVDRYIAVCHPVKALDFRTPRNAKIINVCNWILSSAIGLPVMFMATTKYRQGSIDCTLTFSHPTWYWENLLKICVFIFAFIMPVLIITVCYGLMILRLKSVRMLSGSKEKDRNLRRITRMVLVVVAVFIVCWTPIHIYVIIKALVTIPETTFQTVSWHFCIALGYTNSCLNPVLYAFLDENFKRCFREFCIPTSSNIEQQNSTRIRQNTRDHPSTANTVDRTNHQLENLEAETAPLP

Row | Compound | fold less potent than morphine (MOR Ki) [fold]
13 | CN(C)C1(Cc2ccccc2)CCN(c2cc(C(F)(F)F)ccc2CNC(=O)Nc2cccc3ncccc23)CC1 [compound 49, 1-(2-(4-Benzyl-4-(dimethylamino)piperidin-1-yl)-4-(trifluoromethyl)benzyl)-3-(quinolin-5-yl)urea] | 5

tested on: ICR mice; assay: Formalin test; type: in vivo, mouse; settings: 40 mg/kg i.p., formalin assay phase 2
Outline: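 Male ICR mice (20-25 g, groups of 6-8) were housed at 22 ± 2 °C and 50 ± 5% humidity and acclimated to the chamber for at least 5 min. Test compound was given i.p. 30 min before 20 μL of 2% formalin in 0.9% saline was injected into the dorsal right hindpaw. Licking/biting time (s) was summed per 5-min block over 30 min: early phase 0-5 min, late phase 20-30 min.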

Row | Compound | inhibition of pain behavior in phase 2
14 | CN(C)C1(Cc2ccccc2)CCN(c2cc(C(F)(F)F)ccc2CNC(=O)Nc2cccc3ncccc23)CC1 [compound 49, 1-(2-(4-Benzyl-4-(dimethylamino)piperidin-1-yl)-4-(trifluoromethyl)benzyl)-3-(quinolin-5-yl)urea] | completely
